Data as given in ChEMBL document CHEMBL1795208 (J Med Chem, 2011).
Calls of active or inactive are those of the source. The rule behind the calls is not given here.

Tests used:
SK-BR-3 [1] = experiment: Ratio of novobiocin IC50 to compound IC50 for human SKBR3 cells expressing HER2; assay type: functional
MCF7 = experiment: Antiproliferative activity against human MCF7 cells expressing estrogen receptor after 72 hrs by MTS/PMS assay; assay type: functional, cell-based; details: MCF7, 72 h
Outline: (§1)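 Cells kept in Advanced DMEM/F12 (1:1) with non-essential amino acids, 2 mM L-glutamine, penicillin, streptomycin and 10% FBS at 37 °C, 5% CO2. Seeded at 2000/well, attached overnight. Compound added in DMSO across a concentration range (1% DMSO final) for 72 h. Viable cells read by MTS/PMS and normalized to 1% DMSO controls (100%). IC50 taken from separate triplicate experiments.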

SK-BR-3 [2] = experiment: Antiproliferative activity against human SKBR3 cells expressing HER2 after 72 hrs by MTS/PMS assay; assay type: functional, cell-based; details: SK-BR-3, 72 h; outline: as §1
[3] = biological target: T1, Heat shock protein HSP90 (Homo sapiens) (UniProt P07900+P08238); experiment: Inhibition of Hsp90 in human MCF7 cells assessed as Her2 degradation at IC50 concentration after 24 hrs by Western blot analysis; assay type: cell-based
[4] = biological target: T1, Heat shock protein HSP90 (Homo sapiens); experiment: Inhibition of Hsp90 in human MCF7 cells assessed as Raf1 degradation after 24 hrs by Western blot analysis; assay type: cell-based
Outline: (§2)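 MCF-7 cells grown as for proliferation and treated with compound at various concentrations, GDA, or DMSO vehicle (1% DMSO final) for 24 h. Lysed in RIPA with 1 mM PMSF, 2 mM orthovanadate and protease inhibitors on ice for 1 h, then clarified at 14000g. Protein measured by BCA. 20 µg run reducing, transferred to nitrocellulose and probed with specific antibodies.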

[5] = Antiproliferative activity against human androgen-independent PC3MM2 cells after 72 hrs by MTS/PMS assay; assay type: functional, cell-based; details: PC3MM2, 72 h; outline: as §1
[6] = biological target: T1, Heat shock protein HSP90 (Homo sapiens); experiment: Inhibition of Hsp90 in human MCF7 cells assessed as Akt degradation at IC50 concentration after 24 hrs by Western blot analysis; assay type: cell-based
[7] = biological target: T1, Heat shock protein HSP90 (Homo sapiens); experiment: Inhibition of Hsp90 in human MCF7 cells assessed as Akt degradation after 24 hrs by Western blot analysis; assay type: cell-based; outline: as §2
[8] = biological target: T1, Heat shock protein HSP90 (Homo sapiens); experiment: Inhibition of Hsp90 in human MCF7 cells assessed as Her2 degradation after 24 hrs by Western blot analysis; assay type: cell-based; outline: as §2
[9] = biological target: T1, Heat shock protein HSP90 (Homo sapiens); experiment: Inhibition of Hsp90 in human MCF7 cells assessed as Raf1 degradation at IC50 concentration after 24 hrs by Western blot analysis; assay type: cell-based
SK-MEL-28 = experiment: Antiproliferative activity against human SK-MEL-28 cells after 72 hrs by MTS/PMS assay; assay type: functional, cell-based; details: SK-MEL-28, 72 h; outline: as §1
[10] = Antiproliferative activity against human androgen-dependent LNCaP-LN3 cells after 72 hrs by MTS/PMS assay; assay type: functional, cell-based; details: LNCaP-LN3, 72 h; outline: as §1
B16-F10 = experiment: Antiproliferative activity against mouse B16F10 cells after 72 hrs by MTS/PMS assay; assay type: functional, cell-based; details: B16-F10, 72 h; outline: as §1
[11] = Antiproliferative activity against human JMAR cells after 72 hrs by MTS/PMS assay; assay type: functional, cell-based; outline: as §1
[12] = Antiproliferative activity against human MDA1986 cells after 72 hrs by MTS/PMS assay; assay type: functional, cell-based; details: MDA1986, 72 h; outline: as §1

Row | IC50 (MCF7) | IC50 (SK-BR-3 [2]) | inhibition [3] | inhibition [4] | inhibition [6] | inhibition [7] | inhibition [8] | inhibition [9] | IC50 (SK-MEL-28) | IC50 (B16-F10) | Structure (SMILES) | Ratio IC50 (SK-BR-3 [1]) | IC50 [5] | IC50 [10] | IC50 [11] | IC50 [12]
1 | – | – | – | – | – | – | – | – | – | – | COc1cccc(-c2cc(C(=O)Nc3cc4cc(OC)c(O[C@@H]5OC[C@@H]6OC(=O)O[C@H]56)c(C)c4oc3=O)ccc2OC)c1 | 500 | – | – | – | –
2 | 10.8 µM | 11.1 µM | – | – | – | – | – | – | – | – | COc1cccc(-c2cc(C(=O)Nc3cc4ccc(O[C@H]5OCC[C@@H](O)[C@H]5O)c(OC)c4oc3=O)ccc2OC)c1 | 500 | – | – | – | –
3 | 0.54 µM | 0.42 µM | Active | Dose-dependent effect | Active | Dose-dependent effect | Dose-dependent effect | Active | – | – | COc1cc2cc(NC(=O)c3ccc(O)c(CC=C(C)C)c3)c(=O)oc2c(C)c1OC1CCN(C)CC1 | – | 2.26 µM | – | – | –
4 | 0.7 µM | 0.36 µM | Active | Dose-dependent effect | Active | Dose-dependent effect | Dose-dependent effect | Active | – | – | COc1cc2cc(NC(=O)c3ccc(OC(C)=O)c(CC=C(C)C)c3)c(=O)oc2c(C)c1OCCCN(C)C | – | 1.46 µM | – | – | –
5 | 2.82 µM | 1.2 µM | – | – | – | – | – | – | 5.75 µM | 1.84 µM | COc1cccc(-c2cc(C(=O)Nc3cc4cc(OC)c(OC5CCNCC5)c(C)c4oc3=O)ccc2OC)c1 | – | 4.02 µM | 5.27 µM | 10.9 µM | 14.6 µM
6 | 2.01 µM | 2.77 µM | – | – | – | – | – | – | 5.73 µM | 2.81 µM | COc1cccc(-c2cc(C(=O)Nc3cc4cc(OC)c(OC5CN(C)C[C@@H](O)[C@H]5O)c(C)c4oc3=O)ccc2OC)c1 (stereo partly specified) | – | 4.17 µM | 4.69 µM | 24.5 µM | 12.8 µM
7 | 11 µM | 6.64 µM | – | – | – | – | – | – | 5.9 µM | 6.58 µM | COc1cccc(-c2cc(C(=O)Nc3cc4ccc(OC5CN(C)C[C@@H](O)[C@H]5O)c(OC)c4oc3=O)ccc2OC)c1 (stereo partly specified) | – | 3.52 µM | 1.5 µM | 6.7 µM | 5.9 µM
